Several values for one entry are separate records, joined by “and”; a condition that tells them apart may be missing. Identical values can stand only once.
What was measured:
Nitric oxide synthase 3 = molecular target: T1, Nitric oxide synthase 3 (Bos taurus, UniProt P29473); assay: Inhibitory activity against endothelial nitric oxide synthase (eNOS)
T1 sequence (P29473 whole entry): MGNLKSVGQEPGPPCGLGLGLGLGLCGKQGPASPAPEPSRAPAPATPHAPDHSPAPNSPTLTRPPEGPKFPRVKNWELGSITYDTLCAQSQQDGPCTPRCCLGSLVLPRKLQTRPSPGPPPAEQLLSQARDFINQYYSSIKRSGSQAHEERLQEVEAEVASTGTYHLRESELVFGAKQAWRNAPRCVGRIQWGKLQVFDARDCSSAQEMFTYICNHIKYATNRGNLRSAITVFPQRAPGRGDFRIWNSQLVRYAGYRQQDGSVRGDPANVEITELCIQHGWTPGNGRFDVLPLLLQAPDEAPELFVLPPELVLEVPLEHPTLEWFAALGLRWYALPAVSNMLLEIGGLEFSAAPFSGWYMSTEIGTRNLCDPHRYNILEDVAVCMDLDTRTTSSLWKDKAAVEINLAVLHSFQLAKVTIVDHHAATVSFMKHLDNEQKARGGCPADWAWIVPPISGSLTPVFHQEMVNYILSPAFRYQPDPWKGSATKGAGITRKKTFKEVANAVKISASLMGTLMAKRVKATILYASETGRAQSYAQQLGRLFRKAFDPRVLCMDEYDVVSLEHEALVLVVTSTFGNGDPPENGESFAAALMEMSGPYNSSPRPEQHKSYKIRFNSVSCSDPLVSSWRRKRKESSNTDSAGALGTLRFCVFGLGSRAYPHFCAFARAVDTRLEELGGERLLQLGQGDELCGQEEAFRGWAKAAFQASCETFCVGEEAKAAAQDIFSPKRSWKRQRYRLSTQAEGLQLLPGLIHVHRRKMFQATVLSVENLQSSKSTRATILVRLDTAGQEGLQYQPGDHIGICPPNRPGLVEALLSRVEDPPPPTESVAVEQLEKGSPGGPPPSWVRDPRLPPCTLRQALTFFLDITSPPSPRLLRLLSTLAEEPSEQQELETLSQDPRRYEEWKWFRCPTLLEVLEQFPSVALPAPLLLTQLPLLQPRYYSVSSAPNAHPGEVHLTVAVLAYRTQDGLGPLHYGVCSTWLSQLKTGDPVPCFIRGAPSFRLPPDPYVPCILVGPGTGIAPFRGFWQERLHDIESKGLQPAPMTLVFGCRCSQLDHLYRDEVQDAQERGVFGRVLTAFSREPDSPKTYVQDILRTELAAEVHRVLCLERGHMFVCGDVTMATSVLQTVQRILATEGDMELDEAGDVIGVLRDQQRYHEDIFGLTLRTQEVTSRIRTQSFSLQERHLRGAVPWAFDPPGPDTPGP

Nitric oxide synthase 1 [1] = molecular target: T2, Nitric oxide synthase 1 (Rattus norvegicus, UniProt P29476); assay: Inhibitory activity against neuronal nitric oxide synthase (nNOS); Range is 50-100 uM
Nitric oxide synthase 1 [2] = molecular target: T2, Nitric oxide synthase 1; assay: Inhibitory activity against neuronal nitric oxide synthase (nNOS)
[3] = molecular target: T3, Nitric oxide synthase, inducible (Mus musculus) (UniProt P29477); assay: Inhibitory activity against inducible nitric oxide synthase (iNOS) at 100 uM; parameters: scale not given: the % may be the effect or the level left
T3 sequence (whole entry): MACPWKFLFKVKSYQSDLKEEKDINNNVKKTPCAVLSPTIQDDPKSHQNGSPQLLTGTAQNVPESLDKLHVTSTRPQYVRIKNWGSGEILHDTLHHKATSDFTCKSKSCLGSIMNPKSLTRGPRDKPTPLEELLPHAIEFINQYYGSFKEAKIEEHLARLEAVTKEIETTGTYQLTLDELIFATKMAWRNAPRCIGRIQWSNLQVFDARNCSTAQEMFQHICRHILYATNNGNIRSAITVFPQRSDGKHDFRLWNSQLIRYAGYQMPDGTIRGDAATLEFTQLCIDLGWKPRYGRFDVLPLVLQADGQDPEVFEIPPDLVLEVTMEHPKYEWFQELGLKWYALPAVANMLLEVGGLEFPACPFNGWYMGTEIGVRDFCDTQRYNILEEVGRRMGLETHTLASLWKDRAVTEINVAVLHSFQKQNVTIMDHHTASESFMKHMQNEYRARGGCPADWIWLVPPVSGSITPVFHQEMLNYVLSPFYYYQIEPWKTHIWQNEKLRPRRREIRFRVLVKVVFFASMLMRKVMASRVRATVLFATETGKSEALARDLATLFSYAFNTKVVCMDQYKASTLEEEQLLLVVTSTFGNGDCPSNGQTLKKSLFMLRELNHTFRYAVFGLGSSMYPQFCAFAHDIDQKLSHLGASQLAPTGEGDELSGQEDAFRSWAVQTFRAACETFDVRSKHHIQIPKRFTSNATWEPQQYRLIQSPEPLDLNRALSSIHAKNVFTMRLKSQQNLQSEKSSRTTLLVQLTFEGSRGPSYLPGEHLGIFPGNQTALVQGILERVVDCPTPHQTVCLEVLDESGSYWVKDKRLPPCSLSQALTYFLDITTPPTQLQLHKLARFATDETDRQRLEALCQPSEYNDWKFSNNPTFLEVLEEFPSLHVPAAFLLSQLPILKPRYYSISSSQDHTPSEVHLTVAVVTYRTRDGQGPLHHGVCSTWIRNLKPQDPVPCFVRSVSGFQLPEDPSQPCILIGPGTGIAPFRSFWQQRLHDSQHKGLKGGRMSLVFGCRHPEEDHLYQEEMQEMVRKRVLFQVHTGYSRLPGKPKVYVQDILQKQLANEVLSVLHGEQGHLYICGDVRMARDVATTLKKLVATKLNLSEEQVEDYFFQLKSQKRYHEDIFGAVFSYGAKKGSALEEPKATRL
Outline: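 Single-point screen against murine macrophage iNOS: enzyme residual activity measured at 100 μM inhibitor. NO formation monitored by hemoglobin capture assay with a UV/vis spectrophotometer.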

T2 sequence (P29476 whole entry): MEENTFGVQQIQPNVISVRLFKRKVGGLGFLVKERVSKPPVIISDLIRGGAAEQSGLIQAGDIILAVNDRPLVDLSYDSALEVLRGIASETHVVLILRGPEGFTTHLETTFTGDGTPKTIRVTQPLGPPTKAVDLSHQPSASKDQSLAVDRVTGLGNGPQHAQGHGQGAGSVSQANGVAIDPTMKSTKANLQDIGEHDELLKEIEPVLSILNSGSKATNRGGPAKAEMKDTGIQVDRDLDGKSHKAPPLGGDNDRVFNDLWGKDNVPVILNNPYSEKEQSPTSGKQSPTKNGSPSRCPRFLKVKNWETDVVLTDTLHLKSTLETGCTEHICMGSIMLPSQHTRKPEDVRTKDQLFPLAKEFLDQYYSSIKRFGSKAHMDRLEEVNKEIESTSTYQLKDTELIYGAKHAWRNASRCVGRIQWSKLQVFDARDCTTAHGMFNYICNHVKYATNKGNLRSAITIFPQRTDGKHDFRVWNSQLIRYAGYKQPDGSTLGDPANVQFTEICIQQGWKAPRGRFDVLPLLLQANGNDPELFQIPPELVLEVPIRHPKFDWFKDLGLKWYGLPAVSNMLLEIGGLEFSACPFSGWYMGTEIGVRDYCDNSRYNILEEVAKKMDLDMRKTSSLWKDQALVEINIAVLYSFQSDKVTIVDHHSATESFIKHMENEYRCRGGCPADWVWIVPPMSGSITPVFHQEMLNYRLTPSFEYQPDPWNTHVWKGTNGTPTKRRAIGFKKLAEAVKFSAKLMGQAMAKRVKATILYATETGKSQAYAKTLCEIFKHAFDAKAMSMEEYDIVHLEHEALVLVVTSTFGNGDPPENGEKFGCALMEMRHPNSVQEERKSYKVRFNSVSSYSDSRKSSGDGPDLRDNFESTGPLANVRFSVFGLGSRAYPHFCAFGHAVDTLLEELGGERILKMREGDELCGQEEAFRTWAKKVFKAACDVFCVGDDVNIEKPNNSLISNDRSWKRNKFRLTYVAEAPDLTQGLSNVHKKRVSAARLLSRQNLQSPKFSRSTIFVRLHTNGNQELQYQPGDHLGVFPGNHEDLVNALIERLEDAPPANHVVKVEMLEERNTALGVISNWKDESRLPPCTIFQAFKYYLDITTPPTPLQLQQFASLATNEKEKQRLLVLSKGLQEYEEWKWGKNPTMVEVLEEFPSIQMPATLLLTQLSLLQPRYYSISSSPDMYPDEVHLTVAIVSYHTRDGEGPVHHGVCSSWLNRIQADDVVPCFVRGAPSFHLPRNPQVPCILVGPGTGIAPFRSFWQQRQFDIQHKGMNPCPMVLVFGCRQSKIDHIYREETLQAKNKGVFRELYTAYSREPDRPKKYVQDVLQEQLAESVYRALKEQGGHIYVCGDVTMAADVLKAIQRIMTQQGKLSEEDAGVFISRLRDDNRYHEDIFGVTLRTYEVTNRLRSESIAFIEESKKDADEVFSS

Row | Compound | IC50 (Nitric oxide synthase 3) | further results
1 | [N-]=[N+]=N[C@H]1CN[C@@H](C(=O)C[C@@H](CCC/N=C(\N)N[N+](=O)[O-])C(N)=O)C1 | > 100 µM | 
2 | [N-]=[N+]=N[C@@H]1CN[C@@H](C(=O)C[C@@H](CCC/N=C(\N)N[N+](=O)[O-])C(N)=O)C1 | > 100 µM | IC50 (Nitric oxide synthase 1 [1]): < 100 µM
3 | NC(=O)[C@@H]1C[C@@H](NC(=O)C(F)(F)F)CN1C(=O)[C@H](N)CCC/N=C(\N)N[N+](=O)[O-] | > 100 µM | 
4 | NC(=O)[C@@H]1C[C@H](N)CN1C(=O)[C@H](N)CCC/N=C(\N)N[N+](=O)[O-] | > 100 µM | 
5 | NC(=O)C1CC(N)CN1C(=O)C(N)CCC/N=C(\N)N[N+](=O)[O-] (stereo unspecified) | > 100 µM | 
6 | NC(=O)[C@@H]1C[C@@H](NC(=O)C(F)(F)F)CN1C(=O)[C@@H](N)CCC/N=C(\N)N[N+](=O)[O-] | > 100 µM | IC50 (Nitric oxide synthase 1 [2]): ~100 µM
7 | NC(=O)[C@@H]1C[C@H](NC(=O)C(F)(F)F)CN1C(=O)[C@H](N)CCC/N=C(\N)N[N+](=O)[O-] | > 100 µM | 
8 | NC(=O)[C@@H]1C[C@@H](N)CN1C(=O)[C@H](N)CCC/N=C(\N)N[N+](=O)[O-] | > 100 µM | 
9 | NC(=O)[C@@H]1C[C@@H](N)CN1C(=O)[C@@H](N)CCC/N=C(\N)N[N+](=O)[O-] | > 100 µM | IC50 (Nitric oxide synthase 1 [2]): ~100 µM
10 | NC(=O)[C@@H]1C[C@H](N)CN1C(=O)[C@@H](N)CCC/N=C(\N)N[N+](=O)[O-] | > 100 µM | 
11 | NC(=O)[C@@H]1C[C@H](NC(=O)C(F)(F)F)CN1C(=O)[C@@H](N)CCC/N=C(\N)N[N+](=O)[O-] | > 100 µM | 
12 | CC(=N)Nc1cccc(CN)c1 | 0.48 µM and 1.1 µM | IC50 (Nitric oxide synthase 1 [2]): 0.011 µM
13 | NC(=O)[C@@H]1C[C@@H](NC(=O)[C@H](N)CCC/N=C(\N)N[N+](=O)[O-])CN1 |  | Activity [3]: 97%
14 | NC(=O)[C@@H]1C[C@H](NC(=O)[C@@H](N)CCC/N=C(\N)N[N+](=O)[O-])CN1 |  | Activity [3]: 95%
15 | NC(=O)[C@@H]1C[C@H](NC(=O)[C@H](N)CCC/N=C(\N)N[N+](=O)[O-])CN1 |  | Activity [3]: 96%
16 | [N-]=[N+]=N[C@H]1CNC(C(=O)N[C@H](CCCNC(=N)N[N+](=O)[O-])C(N)=O)C1 (single isomer, unassigned) | > 100 µM | IC50 (Nitric oxide synthase 1 [1]): < 100 µM
17 | [N-]=[N+]=N[C@@H]1CNC(C(=O)N[C@H](CCCNC(=N)N[N+](=O)[O-])C(N)=O)C1 (single isomer, unassigned) | > 100 µM | 
18 | N=C(NCCC[C@@H](NC(=O)C1C[C@H](N)CN1)C(N)=O)N[N+](=O)[O-] (single isomer, unassigned) | > 100 µM | 
19 | N=C(NCCC[C@@H](NC(=O)C1C[C@@H](N)CN1)C(N)=O)N[N+](=O)[O-] (single isomer, unassigned) | > 100 µM | 
20 | N=C(NCCC[C@H](NC(=O)C1C[C@@H](N)CN1)C(N)=O)N[N+](=O)[O-] (single isomer, unassigned) | > 100 µM | 

Row | Compound | IC50 (Nitric oxide synthase 3) | further results
21 | N=C(NCCC[C@H](NC(=O)C1C[C@H](N)CN1)C(N)=O)N[N+](=O)[O-] (single isomer, unassigned) | > 100 µM | 
22 | [N-]=[N+]=N[C@@H]1CNC(C(=O)N[C@@H](CCC/N=C(\N)N[N+](=O)[O-])C(N)=O)C1 (single isomer, unassigned) | > 100 µM | 
23 | [N-]=[N+]=N[C@H]1CNC(C(=O)N[C@@H](CCC/N=C(\N)N[N+](=O)[O-])C(N)=O)C1 (single isomer, unassigned) | > 100 µM | IC50 (Nitric oxide synthase 1 [1]): < 100 µM
24 | N=C(NCCC[C@@H](N)C(=O)NC1CNC(C(N)=O)C1)N[N+](=O)[O-] (single isomer, unassigned) |  | Activity [3]: 96%
25 | N=C(NCCC[C@@H](N)C(=O)N[C@H]1CNC(C(N)=O)C1)N[N+](=O)[O-] (single isomer, unassigned) |  | Activity [3]: 97%
26 | N=C(NCCC[C@H](N)C(=O)N[C@H]1CNC(C(N)=O)C1)N[N+](=O)[O-] (single isomer, unassigned) |  | Activity [3]: 94%
27 | N=C(NCCC[C@H](N)C(=O)N1CC(NC(=O)C(F)(F)F)C[C@@H]1C(N)=O)N[N+](=O)[O-] (single isomer, unassigned; cis) | > 100 µM | 
28 | [N-]=[N+]=NC1CN[C@@H](C(=O)N[C@H](CCCNC(=N)N[N+](=O)[O-])C(N)=O)C1 (single isomer, unassigned; cis) | > 100 µM | 
29 | N=C(NCCC[C@@H](N)C(=O)N1CC(NC(=O)C(F)(F)F)C[C@@H]1C(N)=O)N[N+](=O)[O-] (single isomer, unassigned; cis) | > 100 µM | 
30 | N=C(NCCC[C@H](N)C(=O)N1CC(N)C[C@@H]1C(N)=O)N[N+](=O)[O-] (single isomer, unassigned; cis) | > 100 µM | 
31 | N=C(NCCC[C@@H](N)C(=O)N1CC(N)C[C@@H]1C(N)=O)N[N+](=O)[O-] (single isomer, unassigned; cis) | > 100 µM | IC50 (Nitric oxide synthase 1 [2]): ~100 µM
32 | N=C(NCCC[C@@H](NC(=O)[C@H]1CC(N)CN1)C(N)=O)N[N+](=O)[O-] (single isomer, unassigned; cis) | > 100 µM | IC50 (Nitric oxide synthase 1 [1]): < 100 µM
33 | N=C(NCCC[C@H](NC(=O)[C@H]1CC(N)CN1)C(N)=O)N[N+](=O)[O-] (single isomer, unassigned; cis) | > 100 µM | IC50 (Nitric oxide synthase 1 [1]): < 100 µM
34 | NC(=O)[C@H]1CC(N)CN1C(=O)[C@@H](N)CCC/N=C(\N)N[N+](=O)[O-] (single isomer, unassigned; trans) | > 100 µM | 
35 | NC(=O)[C@H]1CC(NC(=O)C(F)(F)F)CN1C(=O)[C@H](N)CCC/N=C(/N)N[N+](=O)[O-] (single isomer, unassigned; trans) | > 100 µM | 
36 | N=C(NCCC[C@H](N)C(=O)N1CC(NC(=O)C(F)(F)F)C[C@@H]1C(N)=O)N[N+](=O)[O-] (single isomer, unassigned; trans) | > 100 µM | 
37 | [N-]=[N+]=NC1CN[C@@H](C(=O)N[C@H](CCCNC(=N)N[N+](=O)[O-])C(N)=O)C1 (single isomer, unassigned; trans) | > 100 µM | 
38 | N=C(NCCC[C@@H](NC(=O)[C@H]1CC(N)CN1)C(N)=O)N[N+](=O)[O-] (single isomer, unassigned; trans) | > 100 µM | IC50 (Nitric oxide synthase 1 [1]): < 100 µM
39 | N=C(NCCC[C@H](NC(=O)[C@H]1CC(N)CN1)C(N)=O)N[N+](=O)[O-] (single isomer, unassigned; trans) | > 100 µM | IC50 (Nitric oxide synthase 1 [1]): < 100 µM
40 | N=C(NCCC[C@@H](N)C(=O)N1CC(N)C[C@@H]1C(N)=O)N[N+](=O)[O-] (single isomer, unassigned; trans) | > 100 µM | 

From ChEMBL document CHEMBL1137082, “Potent and selective conformationally restricted neuronal nitric oxide synthase inhibitors” (J Med Chem, 2004)
